Source: publication PMC2982901 (Cancer chemotherapy and pharmacology, 2010)
Where “and” joins values, the source holds several entries; their conditions need not be identical. Equal values may be shown once. Read-outs that look alike come from different tables or passages of the source.

Columns and labels:
Panc-1 xenografts = conditions: Panc-1 xenograft; for Median T–C: two tumor volume doublings
SF-295 xenografts = conditions: SF-295 xenograft, i.p. 5/2/5 schedule vs irinotecan i.v. Q4D×3
NCI-H460 xenografts = conditions: NCI-H460 xenograft, i.p. 5/2/5 schedule vs irinotecan i.v. Q4D×3
HT29 xenografts = conditions: HT29 xenograft, i.p. 5/2/5 schedule vs irinotecan i.v. Q4D×3
Panc-1 cells [1] = test: Growth inhibition assay, Panc-1 cells; assay type: cell-based, human; conditions: for IC50 vs. BACPT: ratio of IC50 to that of BACPT; for IC90 vs. BACPT: ratio of IC90 to that of BACPT
[2] = test system: SK-N-MC neuroblastoma cell line; test: Growth inhibition assay, SK-N-MC neuroblastoma cells; assay type: cell-based, human
[3] = test system: IMR-32 neuroblastoma cell line; test: Growth inhibition assay, IMR-32 neuroblastoma cells; assay type: cell-based, human
[4] = test system: SK-N-BE(2c) neuroblastoma cell line; test: Growth inhibition assay, SK-N-BE; assay type: cell-based, human
MCF-7 cells = MCF-7 cells cultured at pH 6.8 vs. 7.4; cited from earlier work
[5] = test system: NGP neuroblastoma cell line; test: Growth inhibition assay, NGP neuroblastoma cells; assay type: cell-based, human
Panc-1 cells [6] = test: Drug interaction assay with gemcitabine in Panc-1 cells; assay type: cell-based, human; conditions: for Dose reduction index: gemcitabine followed 24 h by BACPT, Panc-1
In short: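 Panc-1 cells were grown in DMEM with 10% FBS and seeded at 3,000 cells/well. Gemcitabine was given first, then the test compound 24 h later. Exposure was 3 days, followed by 2 days in drug-free medium. Survival was read by ATP assay, with seven dose levels per curve in triplicate. Interaction was analysed by the Chou combination-index method as a function of fraction affected (fa = 0.5 is the IC50).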

IMR-32 histocultures = test: Histoculture assay, IMR-32; assay type: cell-based, human; conditions: hypoxic (1.5% O2) and acidic (pH 6.8), results not shown
[7] = 8.0 mg/kg i.p., 5/2/5 schedule, 8 mg/kg
[8] = read-out: IC50 (nM) pH 7.4, pH 7.4
[9] = read-out: IC50 (nM) pH 6.8, pH 6.8
[10] = 60 mg/kg i.v., Q4D×3 schedule, 60 mg/kg

Molecule: 7-butyl-10-amino-camptothecin-(20S) β-alanine-lysine [BACPTDP]
- Median survival (Panc-1 xenografts; 4.5 mg/kg i.p., 5/2/5 schedule): 27.4 ± 2.0 days
- TFS (Panc-1 xenografts; 4.5 mg/kg i.p., 5/2/5 schedule): 0
- Median T–C (Panc-1 xenografts; 4.5 mg/kg i.p., 5/2/5 schedule): 10.9 days
- Median survival (Panc-1 xenografts; [7]): 67 days and 66.7 ± 7.8 days
- TFS (tumor-free animals at 95 days) (Panc-1 xenografts; [7]): 2/6 and 2
- Median T–C (Panc-1 xenografts; 8.0 mg/kg i.p., 5/2/5 schedule): 60.0 days
- antitumor activity relative to irinotecan (SF-295 xenografts): comparable to irinotecan
- antitumor activity relative to irinotecan (NCI-H460 xenografts): comparable to irinotecan
- antitumor activity relative to irinotecan (HT29 xenografts): comparable to irinotecan

Molecule: Nc1ncn([C@@H]2O[C@H](CO)[C@@H](O)[C@H]2O)c(=O)n1 [5-Azacytidine]
- IC50 (Panc-1 cells [1]; Homo sapiens, PANC-1): 68800 nM
- IC90 (nM) (Panc-1 cells [1]; Panc-1 cells): not achieved
- IC50 vs. BACPT (Panc-1 cells [1]; Panc-1 cells): 16,916

Molecule: O=c1[nH]cc(F)c(=O)[nH]1 [5-Flurouracil]
- IC50 (Panc-1 cells [1]; Homo sapiens, PANC-1): 9180 nM
- IC90 (Panc-1 cells [1]; Homo sapiens, PANC-1): 97600 nM
- IC50 vs. BACPT (Panc-1 cells [1]; Panc-1 cells): 2,257
- IC90 vs. BACPT (Panc-1 cells [1]; Panc-1 cells): 1,136

Molecule: CCCCc1c2c(nc3ccc(N)cc13)-c1cc3c(c(=O)n1C2)COC(=O)C3(O)CC (stereo not drawn) [BACPT, 7-Butyl-10-amino-camptothecin]
- Fold increase at acidic pH ([2]; pH 6.8 vs 7.4): 8
- IC50 [2, 8]: 0.001 nM
- Fold increase at acidic pH ([3]; IMR-32, pH 6.8 vs 7.4): 12
- IC50 ([3]; read-out: IC50 (nM) pH 6.8, IMR-32, pH 6.8): 127 nM
- IC50 ([3]; read-out: IC50 (nM) pH 7.4, IMR-32, pH 7.4): 1390 nM
- Fold increase at acidic pH ([4]; pH 6.8 vs 7.4): 5
- IC50 [4, 9]: 0.019 nM
- IC50 [4, 8]: 0.099 nM
- increase in potency at acidic pH (MCF-7 cells): ~15 fold
- Fold increase at acidic pH ([5]; pH 6.8 vs 7.4): 49
- IC50 [5, 9]: 26 nM
- IC50 [5, 8]: 1290 nM
- IC50 (Panc-1 cells [1]; Panc-1 cells): 4 nM
- IC90 (Panc-1 cells [1]; Panc-1 cells): 86 nM
- IC50 vs. BACPT (Panc-1 cells [1]; Panc-1 cells): 1
- IC90 vs. BACPT (Panc-1 cells [1]; Panc-1 cells): 1
- Dose reduction index (Panc-1 cells [6]; Fraction affected 0.2): 2.0
- Dose reduction index (Panc-1 cells [6]; Fraction affected 0.3): 5.3
- Dose reduction index (Panc-1 cells [6]; Fraction affected 0.4): 11.0
- Dose reduction index (Panc-1 cells [6]; Fraction affected 0.6): 38.0
- Dose reduction index (Panc-1 cells [6]; Fraction affected 0.7): 69.1
- Dose reduction index (Panc-1 cells [6]; Fraction affected 0.8): 133.8
- interaction in combination with gemcitabine (combination index) (Panc-1 cells [6]; Panc-1, molar ratio 100:1 gemcitabine:BACPT, median effect analysis): additive (CI = 1) to synergistic (CI < 1)
- IC50 (IMR-32 histocultures): 200 nM

Molecule: CCc1c2c(nc3ccc(OC(=O)N4CCC(N5CCCCC5)CC4)cc13)-c1cc3c(c(=O)n1C2)COC(=O)[C@]3(O)CC [CPT-11, irinotecan]
- Maximum body weight loss (%) (Panc-1 xenografts; 40 mg/kg i.v., Q4D×3 schedule): 2%
- Median survival (Panc-1 xenografts; 40 mg/kg i.v., Q4D×3 schedule): 35.0 ± 9.3 days
- TFS (Panc-1 xenografts; 40 mg/kg i.v., Q4D×3 schedule): 0
- Maximum body weight loss (%) (Panc-1 xenografts; 60 mg/kg i.v., Q4D×3 schedule): 6%
- TFS (Panc-1 xenografts; 60 mg/kg i.v., Q4D×3 schedule): 0
- Median survival (Panc-1 xenografts; [10]): 31.4 ± 1.5 days
- TFS (Panc-1 xenografts; [10]): no tumor-free animals

Molecule: Cc1nc(Nc2ncc(C(=O)Nc3c(C)cccc3Cl)s2)cc(N2CCN(CCO)CC2)n1 [Dasatinib]
- IC50 (Panc-1 cells [1]; Homo sapiens, PANC-1): 6890 nM
- IC90 (Panc-1 cells [1]; Homo sapiens, PANC-1): 13200 nM
- IC50 vs. BACPT (Panc-1 cells [1]; Panc-1 cells): 1,693
- IC90 vs. BACPT (Panc-1 cells [1]; Panc-1 cells): 154

Molecule: Nc1ncn([C@H]2C[C@H](O)[C@@H](CO)O2)c(=O)n1 [Decitabine]
- IC50 (Panc-1 cells [1]; Homo sapiens, PANC-1): 69000 nM
- IC90 (nM) (Panc-1 cells [1]; Panc-1 cells): not achieved
- IC50 vs. BACPT (Panc-1 cells [1]; Panc-1 cells): 16,963

Molecule: C#Cc1cccc(Nc2ncnc3cc(OCCOC)c(OCCOC)cc23)c1 [Erlotinib]
- IC50 (nM) (Panc-1 cells [1]; Panc-1 cells): inactive

Molecule: COc1cc([C@@H]2c3cc4c(cc3[C@@H](O[C@@H]3O[C@@H]5CO[C@@H](C)O[C@H]5[C@H](O)[C@H]3O)[C@H]3COC(=O)[C@H]23)OCO4)cc(OC)c1O [Etoposide]
- IC50 (Panc-1 cells [1]; Homo sapiens, PANC-1): 651 nM
- IC90 (Panc-1 cells [1]; Homo sapiens, PANC-1): 8750 nM
- IC50 vs. BACPT (Panc-1 cells [1]; Panc-1 cells): 160
- IC90 vs. BACPT (Panc-1 cells [1]; Panc-1 cells): 102

Molecule: Nc1ccn([C@@H]2O[C@H](CO)[C@@H](O)C2(F)F)c(=O)n1 [Gemcitabine]
- IC50 (Panc-1 cells [1]; Homo sapiens, PANC-1): 23 nM
- IC90 (Panc-1 cells [1]; Homo sapiens, PANC-1): 117 nM
- IC50 vs. BACPT (Panc-1 cells [1]; Panc-1 cells): 6
- IC90 vs. BACPT (Panc-1 cells [1]; Panc-1 cells): 1
- Dose reduction index (Panc-1 cells [6]; Fraction affected 0.2): 1.0
- Dose reduction index (Panc-1 cells [6]; Fraction affected 0.3): 1.6
- Dose reduction index (Panc-1 cells [6]; Fraction affected 0.4): 2.3
- Dose reduction index (Panc-1 cells [6]; Fraction affected 0.5 (IC50)): 3.1
- Dose reduction index (Panc-1 cells [6]; Fraction affected 0.6): 3.9
- Dose reduction index (Panc-1 cells [6]; Fraction affected 0.7): 4.8
- Dose reduction index (Panc-1 cells [6]; Fraction affected 0.8): 5.8

Molecule: CCc1c2c(nc3ccc(O)cc13)-c1cc3c(c(=O)n1C2)COC(=O)[C@]3(O)CC [SN-38]
- IC50 (IMR-32 histocultures): 10000 nM

Molecule: Cn1nnc2c(C(N)=O)ncn2c1=O [Temozolomide]
- IC50 (nM) (Panc-1 cells [1]; Panc-1 cells): inactive

Molecule: CCC1=C[C@@H]2CN(C1)Cc1c([nH]c3ccccc13)[C@@](C(=O)OC)(c1cc3c(cc1OC)N(C)[C@H]1[C@@](O)(C(=O)OC)[C@H](OC(C)=O)[C@]4(CC)C=CCN5CC[C@]31[C@@H]54)C2 [Vinorelbine]
- IC50 (Panc-1 cells [1]; Homo sapiens, PANC-1): 103 nM
- IC90 (nM) (Panc-1 cells [1]; Panc-1 cells): not achieved
- IC50 vs. BACPT (Panc-1 cells [1]; Panc-1 cells): 25
